Reference: ChEMBL document CHEMBL1914423, “New imidazo[2,1-b]thiazole derivatives: synthesis, in vitro anticancer evaluation, and in silico studies” (Eur J Med Chem, 2011)

Tests used:
[1] = system: U-251; assay: Anticancer activity against human U251 cells assessed as cell growth at 10^-5 M after 48 hrs by SRB assay; type: functional; settings: U-251, 48 h, read-out: Activity
In short: (§1)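 NCI-60 single-dose screen: cells in RPMI 1640 with 5% FBS and 2 mM L-glutamine, plated at 5000–40,000 cells/well by doubling time, and preincubated 24 h at 37 °C. Compound given at one concentration from DMSO stock. Cells TCA-fixed and SRB-stained, absorbance at 515 nm. Percent growth relative to time-zero and untreated controls; inhibition % = 100 − growth %.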

[2] = system: 786-0; assay: Anticancer activity against human 786-0 cells assessed as cell growth at 10^-5 M after 48 hrs by SRB assay; type: functional; settings: 786-0, 48 h, read-out: Activity
In short: (§2)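 NCI-60 single-dose screen at one concentration. Cells grown in RPMI 1640 with 5% FBS and 2 mM L-glutamine, plated at 5000–40,000 cells/well, and pre-incubated 24 h at 37 °C in 5% CO2 before DMSO-dissolved drug was added. Cells fixed with TCA, SRB-stained, absorbance read at 515 nm. Percent growth calculated against time-zero and untreated control plates.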

[3] = system: SNB-75; assay: Anticancer activity against human SNB75 cells assessed as cell growth at 10^-5 M after 48 hrs by SRB assay; type: functional; settings: SNB-75, 48 h, read-out: Activity; in short: as §1
[4] = system: HCC 2998; assay: Anticancer activity against human HCC2998 cells assessed as cell growth at 10^-5 M after 48 hrs by SRB assay; type: functional; settings: HCC 2998, 48 h, read-out: Activity; in short: as §2
[5] = system: NCI-H226; assay: Anticancer activity against human NCI-H226 cells assessed as cell growth at 10^-5 M after 48 hrs by SRB assay; type: functional; settings: NCI-H226, 48 h, read-out: Activity
[6] = system: SK-OV-3; assay: Anticancer activity against human SKOV3 cells assessed as cell growth at 10^-5 M after 48 hrs by SRB assay; type: functional; settings: SK-OV-3, 48 h, read-out: Activity
[7] = system: RPMI-8226; assay: Anticancer activity against human RPMI8226 cells assessed as cell growth at 10^-5 M after 48 hrs by SRB assay; type: functional; settings: RPMI-8226, 48 h, read-out: Activity
[8] = system: LOX IMVI; assay: Anticancer activity against human LOXIMVI cells assessed as cell growth at 10^-5 M after 48 hrs by SRB assay; type: functional; settings: read-out: Activity; in short: as §2
[9] = system: K562; assay: Anticancer activity against human K562 cells assessed as cell growth at 10^-5 M after 48 hrs by SRB assay; type: functional; settings: K562, 48 h, read-out: Activity; in short: as §2
[10] = system: OVCAR-3; assay: Anticancer activity against human OVCAR3 cells assessed as cell growth at 10^-5 M after 48 hrs by SRB assay; type: functional; settings: OVCAR-3, 48 h, read-out: Activity
[11] = system: ACHN; assay: Anticancer activity against human ACHN cells assessed as cell growth at 10^-5 M after 48 hrs by SRB assay; type: functional; settings: read-out: Activity; in short: as §2
[12] = system: SK-MEL-28; assay: Anticancer activity against human SK-MEL-28 cells assessed as cell growth at 10^-5 M after 48 hrs by SRB assay; type: functional; settings: SK-MEL-28, 48 h, read-out: Activity
[13] = system: KM12; assay: Anticancer activity against human KM12 cells assessed as cell growth at 10^-5 M after 48 hrs by SRB assay; type: functional; settings: KM12, 48 h, read-out: Activity; in short: as §2
[14] = system: SN12C; assay: Anticancer activity against human SN12C cells assessed as cell growth at 10^-5 M after 48 hrs by SRB assay; type: functional; settings: read-out: Activity
[15] = system: SF-295; assay: Anticancer activity against human SF295 cells assessed as cell growth at 10^-5 M after 48 hrs by SRB assay; type: functional; settings: SF-295, 48 h, read-out: Activity
[16] = system: Malme-3M; assay: Anticancer activity against human MALME-3M cells assessed as cell growth at 10^-5 M after 48 hrs by SRB assay; type: functional; settings: read-out: Activity; in short: as §2
[17] = system: A498; assay: Anticancer activity against human A498 cells assessed as cell growth at 10^-5 M after 48 hrs by SRB assay; type: functional; settings: A498, 48 h, read-out: Activity; in short: as §2
[18] = system: SF-268; assay: Anticancer activity against human SF268 cells assessed as cell growth at 10^-5 M after 48 hrs by SRB assay; type: functional; settings: SF-268, 48 h, read-out: Activity
[19] = system: MDA-MB-435; assay: Anticancer activity against human MDA-MB-435 cells assessed as cell growth at 10^-5 M after 48 hrs by SRB assay; type: functional; settings: MDA-MB-435, 48 h, read-out: Activity
[20] = system: HCT-15; assay: Anticancer activity against human HCT15 cells assessed as cell growth at 10^-5 M after 48 hrs by SRB assay; type: functional; settings: HCT-15, 48 h, read-out: Activity; in short: as §2
[21] = system: DU-145; assay: Anticancer activity against human DU145 cells assessed as cell growth at 10^-5 M after 48 hrs by SRB assay; type: functional; settings: DU-145, 48 h, read-out: Activity; in short: as §2
[22] = system: CAKI-1; assay: Anticancer activity against human Caki1 cells assessed as cell growth at 10^-5 M after 48 hrs by SRB assay; type: functional; settings: CAKI-1, 48 h, read-out: Activity; in short: as §2
[23] = Antiproliferative activity against human A375P cells after 48 hrs by MTT assay; type: functional, cell-based
In short: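 A375P cells in DMEM with 10% FBS at 37 °C, 5% CO2. Seeded at 5×10³ cells/well, held 24 h, then treated with 12-point 3-fold serial dilutions for 48 h. Viability by MTT reduction. IC50 values are means of triplicate experiments.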

[24] = system: OVCAR-8; assay: Anticancer activity against human OVCAR8 cells assessed as cell growth at 10^-5 M after 48 hrs by SRB assay; type: functional; settings: OVCAR-8, 48 h, read-out: Activity
[25] = system: HL-60(TB); assay: Anticancer activity against human HL-60(TB) cells assessed as cell growth at 10^-5 M after 48 hrs by SRB assay; type: functional; settings: HL-60, 48 h, read-out: Activity
In short: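 NCI-60 single-dose screen. Cells in RPMI 1640 with 5% FBS and 2 mM L-glutamine were plated at 5000–40,000 cells/well and preincubated 24 h at 37 °C before one compound concentration. Time-zero plates were TCA-fixed at drug addition. For suspension cells, settled cells were fixed with cold TCA, then SRB-stained and read at 515 nm. Percent growth was calculated from time-zero, control and treated absorbances.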

[26] = system: PC-3; assay: Anticancer activity against human PC3 cells assessed as cell growth at 10^-5 M after 48 hrs by SRB assay; type: functional; settings: PC-3, 48 h, read-out: Activity
[27] = system: OVCAR-5; assay: Anticancer activity against human OVCAR5 cells assessed as cell growth at 10^-5 M after 48 hrs by SRB assay; type: functional; settings: OVCAR-5, 48 h, read-out: Activity

SMILES	growth at 10 µM [1] [%]	growth at 10 µM [2] [%]	growth at 10 µM [3] [%]	growth at 10 µM [4] [%]	growth at 10 µM [5] [%]	growth at 10 µM [6] [%]	growth at 10 µM [7] [%]	growth at 10 µM [8] [%]	growth at 10 µM [9] [%]	growth at 10 µM [10] [%]	growth at 10 µM [11] [%]	growth at 10 µM [12] [%]	growth at 10 µM [13] [%]	growth at 10 µM [14] [%]	growth at 10 µM [15] [%]	growth at 10 µM [16] [%]	growth at 10 µM [17] [%]	growth at 10 µM [18] [%]	growth at 10 µM [19] [%]	growth at 10 µM [20] [%]	also measured
O=C(NCCNc1nccc(-c2c(-c3cccc(O)c3)nc3sccn23)n1)c1cc(C(F)(F)F)cc(C(F)(F)F)c1	105	101	87.7	129	116	96.3	91	90.7	96.2	108	88.3	61.8	103	102	97.1	27	112	105	59.2	96.6	growth at 10 µM [21]: 114%; growth at 10 µM [22]: 96.8%; IC50 [23]: > 10 µM; growth at 10 µM [24]: 102%; growth at 10 µM [25]: 123%; growth at 10 µM [26]: 82.8%; growth at 10 µM [27]: 104%
O=C(NCCNc1nccc(-c2c(-c3cccc(O)c3)nc3sccn23)n1)c1ccc(N2CCOCC2)c(C(F)(F)F)c1	82	60.1	58	106	69.5	66.4	58.8	42.2	63	89.1	60.8	42.8	77.5	76	67.5	-4.27	47.8	79.1	20.9	80	growth at 10 µM [21]: 94.9%; growth at 10 µM [22]: 66.9%; IC50 [23]: > 10 µM; growth at 10 µM [24]: 72.8%; growth at 10 µM [25]: 113%; growth at 10 µM [26]: 56.6%; growth at 10 µM [27]: 91.2%
O=C(NCCNc1nccc(-c2c(-c3cccc(O)c3)nc3sccn23)n1)c1cc(N2CCOCC2)cc(C(F)(F)F)c1	105	86.6	83.2	109	106	94	67	52.3	70.7	107	79.4	44.5	97.3	89.8	84.4	3.04	92.8	102	34.7	92	growth at 10 µM [21]: 110%; growth at 10 µM [22]: 82.5%; IC50 [23]: 4.4 µM; growth at 10 µM [24]: 78.1%; growth at 10 µM [25]: 102%; growth at 10 µM [26]: 78.2%; growth at 10 µM [27]: 101%
